Measured values of several laboratories.
Each line is one published result; the experiments were not run side by side.
Cell line: HCT-116
Read-out: cell growth or viability

Cc1c(OCC(F)(F)F)ccnc1COc1ccc(NC(=O)Nc2ccc(Cl)c(C(F)(F)F)c2)cc1 — IC50 (MTT; 72 h): 5.6 µM
CC[C@H](C)C(=O)O[C@H]1C[C@@H](C)C=C2C=C[C@H](C)[C@H](CC[C@@H]3C[C@@H](O)CC(=O)O3)[C@H]21 — IC50 (SRB; 72 h): 6.79 µg/mL
FC(F)(F)c1ccc(C(c2c[nH]c3ccccc23)c2c[nH]c3ccccc23)cc1 — IC50 (ATP luminescence; 22 h): 9.3 µM
COc1cc(CNC(=O)CCCC/C=C/C(C)C)ccc1OCc1cn(-c2ccc(C(F)(F)F)cc2)nn1 — IC50 (SRB): 8.9 µM
CC1=C(O)C(=O)C=C2C1=CC=C1[C@@]2(C)CC[C@@]2(C)[C@@H]3C[C@](C)(C(=O)OCCCBr)CC[C@]3(C)CC[C@]12C — IC50 (MTT; 48 h): 0.52 µM
CCN(CC)C(=S)NC(=O)c1ccc2ccccc2c1 — IC50 (48 h): 5.07 µM
CC[C@]1(O)C[C@H]2CN(CCc3c([nH]c4ccccc34)[C@@](C(=O)OC)(c3cc4c(cc3OC)N(C=O)[C@H]3[C@@](O)(C(=O)OC)[C@H](OC(C)=O)[C@]5(CC)C=CCN6CC[C@]43[C@@H]65)C2)C1 — IC50 (fluorescence; 72 h): 0.0017 µM
COc1ccnc(COc2ccc(NC(=O)Nc3cc(F)cc(F)c3)cc2)c1OC — IC50 (MTT; 72 h): 25.7 µM
COC(=O)c1cc2ccc(O)cc2oc1=O — IC50 (MTT; 36 h): > 20 µM
COc1cccc2c1C(=O)c1c(O)c3c(c(O)c1C2=O)C[C@@](O)(C(=O)CO)C[C@@H]3O[C@H]1C[C@H](N)[C@H](O)[C@H](C)O1 — IC50 (48 h): 1.02 µM
CC(C)C[C@H](NC(=O)[C@H](Cc1ccccc1)NC(=O)c1cnccn1)B(O)O — IC50 (ATP luminescence): 0.0097 µM
COCCCOc1ccnc(COc2ccc(NC(=O)Nc3cc(F)cc(F)c3)cc2)c1C — IC50 (MTT; 72 h): 56.6 µM
CC(=O)Oc1ccc2oc(=O)cc(CSC(C)=O)c2c1 — IC50 (MTT; 36 h): > 20 µM
COc1cccc2c3c(c[n+](C)c12)sc1cccc(F)c13 — IC50 (MTT; 72 h): 6.8 µM
COc1cccc2c1C(=O)c1c(O)c3c(c(O)c1C2=O)C[C@@](O)(C(=O)CO)C[C@@H]3O[C@H]1C[C@H](N)[C@H](O)[C@H](C)O1 — IC50 (MTT): 64 µM
COc1ccnc(COc2ccc(NC(=O)Nc3cccc(C(F)(F)F)c3)cc2)c1OC — IC50 (MTT; 72 h): 22.9 µM
CC1=C(O)C(=O)C=C2C1=CC=C1[C@@]2(C)CC[C@@]2(C)[C@@H]3C[C@](C)(C(=O)OCCO)CC[C@]3(C)CC[C@]12C — IC50 (MTT; 48 h): 0.47 µM
Cc1cc(C)n(-c2nc(Nc3ccc(Br)cc3)nc(N3CCOCC3)n2)n1 — IC50 (MTT; 72 h): 0.5 µM
O=c1[nH]cc(F)c(=O)[nH]1 — IC50 (WST-1; 48 h): 9.5 µM
COc1cc([C@@H]2c3cc4c(cc3[C@@H](O[C@@H]3O[C@@H]5CO[C@@H](C)O[C@H]5[C@H](O)[C@H]3O)[C@H]3COC(=O)[C@H]23)OCO4)cc(OC)c1O — IC50 (MTS; 72 h): 19.3 µM
COCCCOc1ccnc(COc2ccc(NC(=O)Nc3ccc(OC)cc3)cc2)c1C — IC50 (MTT; 72 h): 12.7 µM
O=C(/C=C/c1ccc(O)c(O)c1)O[C@@H]1C[C@](O)(C(=O)O)C[C@@H](O)[C@H]1O — IC50 (WST-1; 48 h): 27.9 µM
CNC(=O)c1cc(Oc2ccc(NC(=O)Nc3ccc(Cl)c(C(F)(F)F)c3)cc2)ccn1 — IC50 (MTT; 72 h): 2.25 µM
O=C(NC(=S)NC1CCCCC1)c1ccc2ccccc2c1 — IC50 (48 h): 4.62 µM
Cc1c(C)c2c(O)cc(O)cc2oc1=O — IC50 (MTT; 36 h): > 20 µM
COC(=O)c1ccc(-n2nc(SC)nc2N)cc1 — IC50 (MTT): 39.1 µM
O=C(NC(=S)NCc1ccccc1)c1ccc2ccccc2c1 — IC50 (48 h): 4.55 µM
O=c1cc(CCl)c2c(O)cc(O)cc2o1 — IC50 (MTT; 36 h): > 20 µM
CC1=C(O)C(=O)C=C2C1=CC=C1[C@@]2(C)CC[C@@]2(C)[C@@H]3C[C@](C)(C(=O)OCCCCCCCCO)CC[C@]3(C)CC[C@]12C — IC50 (MTT; 48 h): 0.58 µM
CCn1c(-c2nnc(NC(=O)c3cc4c([nH]c5ccccc54)c(-c4ccc(OC)cc4)n3)s2)cc2ccccc21 — IC50 (MTT; 72 h): 19.9 µM
CSc1nc(/N=C/c2cccc(O)c2)n(-c2ccc(C(=O)O)cc2)n1 — IC50 (MTT): 70.1 µM
Cc1ccc([P+](CCCCCCCCCCONC(N)=O)(c2ccc(C)cc2)c2ccc(C)cc2)cc1 — IC50 (imaging): 3.7 µM
COc1ccnc(COc2ccc(NC(=O)Nc3ccc(Cl)cc3)cc2)c1OC — IC50 (MTT; 72 h): 12.8 µM
CCn1c(-c2nnc(NC(=O)c3cc4c([nH]c5ccccc54)c(-c4cc(OC)c(OC)c(OC)c4)n3)s2)cc2ccccc21 — IC50 (MTT; 72 h): 18.7 µM
COc1ccc(O)c(/C=N/c2nc(SC)nn2-c2ccc(C(=O)O)cc2)c1 — IC50 (MTT): 55.3 µM
c1ccc2cc(-c3nnc(NC4CCCCC4)[nH]3)ccc2c1 — IC50 (48 h): 2.53 µM
O=C(O)c1ccc(-n2nc(Oc3ccccc3)nc2/N=C/c2cc([N+](=O)[O-])ccc2O)cc1 — IC50 (MTT): 62.8 µM
O=C1Nc2c(C(F)(F)F)cccc2[C@@]1(c1ccc(O)cc1)c1ccc(OC(F)(F)F)cc1 — IC50 (resazurin; 7 days): 0.093 µM
O=C(NC(=S)N1CCCCC1)c1ccc2ccccc2c1 — IC50 (48 h): 9.12 µM
COc1ccc(NC(=O)Nc2ccc(OCc3nccc(OCC(F)(F)F)c3C)cc2)cc1 — IC50 (MTT; 72 h): 19.2 µM
CC[C@H](C)C(=O)O[C@H]1CCC=C2C=C[C@H](C)[C@H](CC[C@@H]3C[C@@H](O)CC(=O)O3)[C@H]21 — IC50 (SRB; 72 h): 4.57 µg/mL
CC1=C(O)C(=O)C=C2C1=CC=C1[C@@]2(C)CC[C@@]2(C)[C@@H]3C[C@](C)(C(=O)OCCCCCO)CC[C@]3(C)CC[C@]12C — IC50 (MTT; 48 h): 0.48 µM
O=C(NC(=S)N1CCCC1)c1ccc2ccccc2c1 — IC50 (48 h): 6.22 µM
COc1ccc2oc(=O)cc(CSC(C)=O)c2c1 — IC50 (MTT; 36 h): > 20 µM
c1ccc(C[n+]2cn(COC3CCCCC3)c3ccccc32)cc1 — IC50 (MTT; 72 h): 44.2 µM
C=CC(=O)N1CCC[C@@H](n2nc(-c3ccc(Oc4ccccc4)cc3)c3c(N)ncnc32)C1 — IC50: > 10 µM
COc1cc(/C=N/c2nc(SC)nn2-c2ccc(C(=O)O)cc2)ccc1O — IC50 (MTT): 61.1 µM
O=C(Nc1nnc(-c2cc3ccccc3[nH]2)s1)c1cc2c([nH]c3ccccc32)c(-c2ccccc2)n1 — IC50 (MTT; 72 h): 5.12 µM
